Measured values pooled from the literature.
Compare with care: the assays were run in different laboratories.
Target: MAP kinase-activated protein kinase 2 (MAPKAPK2, Homo sapiens, UniProt P49137)

Compound | test | conditions | remaining binding [%]
O=C(O)c1cc(-c2ccc(C3CCNCC3)cc2)c2ccc(-c3ccc(C(F)(F)F)cc3)cc2c1 | cell-free assay, competition with immobilised ligand | 1 µM | 51
N[C@H]1CCN(c2nccc(-c3cnn4ncccc34)n2)C1 | binding | 1 µM | 39
N#Cc1ccccc1CSc1nnc2c(n1)[nH]c1ccccc12 | binding, competition with immobilised ligand | 10 µM | 82
CN(C)c1nccc(-c2cnc3ncccn23)n1 | binding | 1 µM | 84
CNCc1ccccc1-c1csc([C@@H](C)Nc2nc(C)nc3cc(OC)c(OC)cc23)c1 | cell-free assay, competition with immobilised ligand | 1 µM | 83
C=CC(=O)N1CCC(C(=O)NCC(=O)N2CCN(c3nc(-c4cnc(N)nc4C(F)F)nc(N4CCOCC4)n3)CC2)CC1 | binding, competition with immobilised ligand | 1 µM | 100
C[C@@H]1CN(c2ccc3ncc(-c4ccc5[nH]nc(C6CC6)c5c4)n3n2)C[C@H](C)O1 | binding, competition with immobilised ligand | 50 nM | 62
C[C@H]1CCN(c2nccc(-c3cnn4ncccc34)n2)C1 | binding | 1 µM | 100
Nc1ncc2c(n1)-c1c([nH]c3ccc(C#CC4CC4)cc13)CCCC2 | binding, competition with immobilised ligand | 1 µM | 86
NS(=O)(=O)c1cc(NC(=O)Cc2ccccc2)ccc1Oc1cccc(Cl)c1 | cell-free assay, competition with immobilised ligand | 1 µM | 100
O=C(c1ccc(Nc2ncc(Cl)c(-c3cc4ccccc4s3)n2)cc1)N1CCC(N2CCCC2)CC1 | binding, competition with immobilised ligand | 1 µM | 100
FC(F)(F)Oc1cccc(-c2cnc3ccc(-c4ccncc4)nn23)c1 | cell-free assay, competition with immobilised ligand | 5 µM | 100
CC(C)(C)c1ccc(-c2nc(CBr)nn2-c2cccc(O)c2)cc1 | cell-free assay, competition with immobilised ligand | 10 µM | 100
CCCOc1ccc([C@H]2[C@H](C(=O)O)[C@@H](c3ccc4c(c3)OCO4)CN2CC(=O)Nc2c(CC)cccc2CC)cc1 | cell-free assay, competition with immobilised ligand | 1 µM | 100
c1cnn2ncc(-c3ccnc(N4CCC45COC5)n3)c2c1 | binding | 1 µM | 100
O=C(Nc1c[nH]nc1C(=O)NC1CCNCC1)c1cc(F)cc(F)c1 | binding, competition with immobilised ligand | 1 µM | 100
F[C@@H]1CCN(c2nccc(-c3cnn4ncccc34)n2)C1 | binding | 1 µM | 93
COc1cc(-c2cn(C3CCc4ccccc4N(CC(F)(F)F)C3=O)nn2)ccc1-n1ccc(C)n1 (stereo not drawn) | cell-free assay, competition with immobilised ligand | 1 µM | 90
CNC(=O)[C@@H]1CC[C@@H](n2c(-c3ccc4cnccc4c3)nc3ccc(C(=O)NCc4cccc(C(N)=O)c4)cc32)C1 | binding, competition with immobilised ligand | 1 µM | 98
Cc1cnn2ncc(-c3ccnc(N(C)C)n3)c2c1 | binding | 1 µM | 100
Cc1c[nH]c2nccc(Oc3c(F)cc(Nc4cc(Cl)nc(N)n4)cc3F)c12 | cell-free assay, competition with immobilised ligand | 0.1 µM | 100
Cc1cnc(Nc2ccc(C(=O)N3CCC(N4CCCC4)CC3)cc2)nc1-c1cc2ccccc2s1 | binding, competition with immobilised ligand | 1 µM | 100
Cc1c(C(=O)O)cc(-c2ccc(C3CCNCC3)cc2)c2ccc(-c3ccc(C(F)(F)F)cc3)cc12 | binding, competition with immobilised ligand | 1 µM | 88
O=C(NCCCN1CCOCC1)c1ccc(Nc2ncc(Cl)c(-c3ccc(Cl)s3)n2)cc1 | binding, competition with immobilised ligand | 1 µM | 100
